One series has as its system Hepatitis B virus. Nature of the series: Antiviral activity against HBV infected in human HepG2(2.2.15) cells assessed as decrease in HBV genome replication after 5 days by qPCR method. The class given is functional, cell-based. The following applies: HepG2 2.2.15, 120 h. In outline:
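HepG2.2.15 cells (stable HBV genome, Hep G2-derived; DMEM-F12, 10% FBS, penicillin/streptomycin, 0.5 mg/mL G418) seeded 3 × 10^4/well, incubated overnight at 37 °C. Compounds serially half-log diluted in DMSO, then in medium; final DMSO 0.5%. HBV DNA extracted and quantified by qPCR.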
(In qPCR the cycle at which signal appears reflects the starting amount.)

Series [1] is described as follows: Cytotoxicity against HBV infected human HepDE19 cells assessed as decrease in cell viability after 5 days by CCK8 assay. It is filed as cell-based. In outline:
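Tetracycline-inducible HBV HepDE19 cells seeded 5 × 10^3/well and treated with compounds. After 5 days, viability read by CCK-8 (2 h, 37 °C; absorbance 450 and 630 nm).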
Background: Tetrazolium dyes change colour on reduction, which living cells bring about.

A short description of series [2]: Selectivity index, ratio of CC50 for HBV infected human HepDE19 cells to EC50 for HBV infected in human HepG2(2.2.15) cells. In outline: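 Selectivity index calculated as CC50 (HepDE19, CCK-8 viability after 5 days) divided by EC50 (HBV DNA reduction in HepG2.2.15 cells, qPCR).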

Each structure is given as a SMILES string.

A word on the EC50: it is the concentration needed to bring the measured effect to its halfway point. As for `CC1=C(C(=O)O)C(c2ccc(F)cc2Cl)N=C(c2nccs2)N1` (centres undefined), in the series on Hepatitis B virus, the EC50 is more than 1 µM.

As usually defined, the CC50 is the concentration that lowers cell viability or growth by half. In the case of `COC(=O)C1=C(CN2CCOC[C@H]2C(=O)O)NC(c2nccn2C)=N[C@H]1c1ccc(F)cc1Cl`, the EC50 with Hepatitis B virus came to 0.042 µM. For the same compound, the cytotoxic concentration (CC50) at 120 h in series [1] came to 82 µM. Also, the “Ratio CC50/EC50” value in series [2] is 1952.

For `COC(=O)C1=C(CN2CCN(C(C)=O)C[C@H]2C(=O)O)NC(c2nccs2)=N[C@H]1c1ccc(F)cc1Cl`, the EC50 in the series with Hepatitis B virus was more than 1 µM.

In the case of `COC(=O)C1=C(CN2CCOC[C@H]2C(=O)O)NC(c2nccs2)=N[C@H]1c1cccc(F)c1Cl`, in the series on Hepatitis B virus, the 50% effective concentration (EC50) was 0.004 µM. For the same compound, the CC50 at 120 h in series [1] is more than 100 µM. Besides, in series [2], the “Ratio CC50/EC50” value was more than 25000.

`COC(=O)C1=C(C)NC(c2nc(C(=O)O)cs2)=NC1c1ccc(F)cc1Cl` (centres undefined): the concentration giving a half-maximal response (EC50) with Hepatitis B virus was more than 1 µM.

Consider `COC(=O)C1=C(C)NC(c2nccs2)=NC1c1cccc(C(=O)O)c1` (centres undefined), for which the EC50 with Hepatitis B virus was more than 1 µM.

Regarding `CC(C)(C)OC(=O)C1=C(CN2CCOC[C@H]2C(=O)O)NC(c2nccs2)=N[C@H]1c1ccc(F)cc1Cl`, in the series on Hepatitis B virus, the 50% effective concentration (EC50) is more than 0.1 µM. Moreover, in series [1], the CC50 at 120 h stood at 41 µM.

As for `COC(=O)C1=C(CN2CCOC[C@H]2C(=O)O)NC(c2nccs2)=N[C@H]1c1ccc(F)cc1C(F)(F)F`, the EC50 in the series on Hepatitis B virus is more than 0.1 µM. Further, the CC50 at 120 h in series [1] is more than 100 µM.

`CCNC(=O)C1=C(CN2CCOC[C@H]2C(=O)O)NC(c2nccs2)=N[C@H]1c1ccc(F)cc1Cl`: the EC50 in the series with Hepatitis B virus was more than 1 µM.

Consider `CCOC(=O)C1=C(CN2CCOC[C@H]2C(=O)O)NC(c2nccs2)=N[C@H]1c1ccc(F)c(F)c1C`, for which the half-maximal effective concentration (EC50) in the series with Hepatitis B virus was determined as 0.0006 µM. The half-maximal cytotoxic concentration (CC50) at 120 h in series [1] worked out at 97 µM.

On to `CCOC(=O)C1=C(CN2CCOC[C@H]2C(=O)O)NC(c2nccs2)=N[C@H]1c1ccc(C#N)cc1`, for which the EC50 with Hepatitis B virus is more than 0.1 µM.

As for `CCOC(=O)C1=C(CN2CCOC[C@H]2C(=O)O)NC(c2nccs2)=N[C@H]1c1ccc(F)cc1Br`, the CC50 at 120 h in series [1] came out at 72 µM.

Consider `N#CC1=C(CN2CCOC[C@H]2C(=O)O)NC(c2nccs2)=N[C@H]1c1ccc(F)cc1Cl`, for which the EC50 with Hepatitis B virus was more than 1 µM.

For `COC(=O)C1=C(CN2CCOC[C@H]2C(=O)O)NC(c2ncco2)=N[C@H]1c1ccc(F)cc1Cl`, in the series on Hepatitis B virus, the concentration for a half-maximal effect (EC50) was more than 1 µM. Further, the 50% cytotoxic concentration (CC50) at 120 h in series [1] is more than 100 µM.

As to `CCOC(=O)C1=C(CN2CCOC[C@H]2C(=O)O)NC(c2nccs2)=N[C@H]1c1ccc(Br)cc1Cl`, the 50% effective concentration (EC50) with Hepatitis B virus was determined as 0.003 µM. Besides, the 50% cytotoxic concentration (CC50) at 120 h in series [1] came out at 31 µM.

For `CCOC(=O)C1=C(CN2CCOC[C@H]2C(=O)O)NC(c2nccs2)=N[C@H]1c1cccc(Cl)c1Cl`, in the series on Hepatitis B virus, the EC50 was more than 0.1 µM.

For `CCOC(=O)C1=C(CN2CCOC[C@H]2C(=O)O)NC(c2nccs2)=N[C@H]1c1ccc(OC)cc1`, in the series with Hepatitis B virus, the concentration giving a half-maximal response (EC50) is more than 0.1 µM.

For `COC(=O)C1=C(CN2CCCC[C@H]2C(=O)O)NC(c2nccs2)=N[C@H]1c1ccc(F)cc1Cl`, the EC50 in the series on Hepatitis B virus was more than 1 µM.

In the case of `COC(=O)C1=C(CN2CCOC[C@H]2C(=O)O)NC(c2nc(C3CC3)cs2)=N[C@H]1c1ccc(F)cc1Cl`, in the series with Hepatitis B virus, the concentration for a half-maximal effect (EC50) worked out at 0.022 µM.

In the case of `CCOC(=O)C1=C(CN2CCOC[C@H]2C(=O)O)NC(c2nccs2)=N[C@H]1c1cccc(C#N)c1Cl`, in the series with Hepatitis B virus, the half-maximal effective concentration (EC50) was more than 0.1 µM.

In the case of `COC(=O)C1=C(CN2CCNC[C@H]2C(=O)O)NC(c2nccs2)=N[C@H]1c1ccc(F)cc1Cl`, in the series with Hepatitis B virus, the EC50 was more than 1 µM.

On to `COC(=O)C1=C(C)NC(c2ncc(F)cc2F)=N[C@H]1c1ccc(F)cc1Cl`, for which the concentration giving a half-maximal response (EC50) in the series on Hepatitis B virus was in the range of 0.05 to 0.08 µM.

Turning to `CCOC(=O)C1=C(CN2CCOC[C@H]2C(=O)O)NC(c2nccs2)=N[C@H]1c1cccc(F)c1Br`, in the series on Hepatitis B virus, the concentration for a half-maximal effect (EC50) turned out to be 0.0007 µM. Also, the CC50 at 120 h in series [1] is 95 µM.

Take `COC(=O)C1=C(CN2CCOC[C@H]2C(=O)O)NC(c2nccs2)=N[C@H]1c1ccc(F)cc1Br`: in the series with Hepatitis B virus, the EC50 was determined as 0.006 µM. The CC50 at 120 h in series [1] was more than 100 µM.

As to `COC(=O)C1=C(CN2CCOC[C@H]2C(=O)O)NC(c2nccs2)=N[C@H]1c1ccc(F)cc1C1CC1`, the EC50 with Hepatitis B virus is more than 0.1 µM. Besides, the 50% cytotoxic concentration (CC50) at 120 h in series [1] is more than 100 µM.

For `COC(=O)C1=C(CN2CCOC[C@H]2C(=O)O)NC(c2ncccn2)=N[C@H]1c1ccc(F)cc1Cl`, the EC50 in the series on Hepatitis B virus was more than 1 µM. For the same compound, the CC50 at 120 h in series [1] was more than 100 µM.

For the origin of these results see ChEMBL document CHEMBL4007508, “Discovery and Pre-Clinical Characterization of Third-Generation 4-H Heteroaryldihydropyrimidine (HAP) Analogues as Hepatitis B Virus (HBV) Capsid Inhibitors” (J Med Chem, 2017).
